Measured values pooled from the literature.
Protocols differ between the studies behind these lines.

SMILES	species	medium	route	dose	time	setting	concentration
CC1(C)NC(=O)N(c2ccc(F)c(Br)c2)C1=O	male Swiss mouse	plasma	oral	100 mg/kg	48 h	–	1110 ng/mL
CC(C)c1cc(C(=O)NCCN)c2cnn(C(C)C)c2n1	female BALB/c mouse	plasma	intraperitoneal	50 mg/kg	30 min	–	2430 ng/mL
NCc1cc2c(cc1F)C(=O)N(C1CCC(=O)NC1=O)C2 (centres unmarked)	male CD-1 mouse	plasma	intravenous	1 mg/kg	4 h	–	2.8 ng/mL
OCc1nc2ccc(NCc3ccc(C(F)(F)F)cc3)cc2[nH]1	male BALB/c mouse	brain	oral	10 mg/kg	6 h	–	227 ng/g
CC(C)(C)S(=O)(=O)c1cc2c(Nc3ccc4scnc4c3)ncnc2cc1OCCOP(=O)(O)O	BALB/c mouse	plasma	oral	10 mg/kg	6 h	–	21 ng/mL
Fc1ccc(Oc2ccc(Nc3ccc4ncc(OCC5CCNCC5)nc4c3)cc2)cc1	SCID mouse	plasma	intraperitoneal	50 mg/kg	24 h	–	1700 nM
O=C1CCC(N2Cc3cc(CO)c(F)cc3C2=O)C(=O)N1 (centres unmarked)	male CD-1 mouse	plasma	intravenous	1 mg/kg	4 h	–	1.7 ng/mL
Cc1nc2ccc(OCc3ccc(C(F)(F)F)cc3)cc2[nH]1	male BALB/c mouse	brain	oral	10 mg/kg	4 h	–	2000 ng/g
O=C1CCC(N2Cc3cc(C4CCN(Cc5ccccc5)CC4)ccc3C2=O)C(=O)N1 (centres unmarked)	male CD-1 mouse	plasma	oral	3 mg/kg	4.98 min	–	49.6 ng/mL
Cc1ccc2c(c1)C(=O)[C@]1(O)CCN(c3ccc4nc(C)ccc4c3)C1=N2	mouse	plasma	subcutaneous	10 mg/kg	30 min	–	2500 nM
CC1(C)NC(=O)N(c2ccc(F)c(S(C)(=O)=O)c2)C1=O	male Swiss mouse	plasma	oral	100 mg/kg	1 h	–	31900 ng/mL
O=Cc1cc2c(cc1F)C(=O)N(C1CCC(=O)NC1=O)C2 (centres unmarked)	male CD-1 mouse	plasma	intravenous	1 mg/kg	1.02 min	–	17.2 ng/mL
CC(C)n1ncc2c(C(=O)NCC3(C)CNC3)cc(C3CC3)nc21	female BALB/c mouse	plasma	intraperitoneal	50 mg/kg	1 h	–	2660 ng/mL
CN(C)C(=O)c1cc2cnc(Nc3ccc(-c4ccc5c(=O)cc(N6CCOCC6)oc5c4)cc3)nc2n1C1CCCC1	BALB/c mouse	brain	oral	20 mg/kg	24 h	single dose	5.3 ng/g
